Measurements reported in ChEMBL document CHEMBL1128245, “Dual-acting thromboxane receptor antagonist/synthase inhibitors: synthesis and biological properties of [2-substituted-4-(3-pyridyl)-1,3-dioxan-5-yl] alkenoic acids” (J Med Chem, 1995).

Experiments:
[1] = species: Homo sapiens; assay: In vitro inhibition of U-46,619-induced aggregation of unwashed human platelets.; format: functional; details: for Kb: Homo sapiens, read-out: pA2 (converted)
Procedure, shortened: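 Citrated (3.2%) human venous blood spun at 200g for 10 min. Platelet-rich plasma aggregated with U46619 with or without several antagonist concentrations.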

[2] = molecular target: T1, Thromboxane-A synthase (Homo sapiens, UniProt P24557); assay: In vitro Inhibition of thromboxane synthase from human blood platelet microsomes
T1 sequence (P24557 whole entry): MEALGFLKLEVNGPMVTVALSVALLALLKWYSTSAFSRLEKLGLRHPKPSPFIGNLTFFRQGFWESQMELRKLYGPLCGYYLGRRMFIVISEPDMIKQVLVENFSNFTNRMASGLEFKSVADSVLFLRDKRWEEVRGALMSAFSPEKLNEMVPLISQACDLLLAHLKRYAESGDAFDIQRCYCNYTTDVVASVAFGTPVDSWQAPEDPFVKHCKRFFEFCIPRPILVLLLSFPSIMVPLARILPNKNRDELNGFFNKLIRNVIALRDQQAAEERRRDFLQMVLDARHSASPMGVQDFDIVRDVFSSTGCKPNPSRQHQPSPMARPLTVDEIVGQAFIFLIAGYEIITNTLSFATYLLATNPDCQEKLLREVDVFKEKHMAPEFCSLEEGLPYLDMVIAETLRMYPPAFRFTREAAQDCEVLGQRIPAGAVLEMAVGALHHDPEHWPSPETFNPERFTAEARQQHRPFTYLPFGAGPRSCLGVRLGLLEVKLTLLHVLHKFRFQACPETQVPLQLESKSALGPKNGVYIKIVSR
Procedure, shortened: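 Human blood platelet microsomes incubated with [1-14C]arachidonic acid with or without inhibitor. Conversion to labeled thromboxane B2 quantified radiochromatographically. n = 2.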

[3] = molecular target: T2, Prostacyclin synthase (Homo sapiens, UniProt Q16647); assay: In vitro inhibition of Prostaglandin I2 synthase in cultured human endothelial cells
T2 sequence (Q16647 whole entry): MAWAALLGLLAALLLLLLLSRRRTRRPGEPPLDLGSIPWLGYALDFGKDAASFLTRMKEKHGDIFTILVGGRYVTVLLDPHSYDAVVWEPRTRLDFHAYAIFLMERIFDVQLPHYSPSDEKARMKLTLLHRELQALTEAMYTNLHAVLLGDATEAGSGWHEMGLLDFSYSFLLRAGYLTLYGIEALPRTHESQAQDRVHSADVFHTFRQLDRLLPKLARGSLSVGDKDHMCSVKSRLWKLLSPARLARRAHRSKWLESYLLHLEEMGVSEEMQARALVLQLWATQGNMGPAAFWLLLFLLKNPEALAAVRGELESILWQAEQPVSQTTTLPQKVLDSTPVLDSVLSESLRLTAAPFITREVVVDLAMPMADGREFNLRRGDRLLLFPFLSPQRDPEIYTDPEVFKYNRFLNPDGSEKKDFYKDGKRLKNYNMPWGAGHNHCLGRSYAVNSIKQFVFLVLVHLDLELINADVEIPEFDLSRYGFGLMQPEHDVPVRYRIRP

SMILES | Kb [1] | IC50 [2] | IC50 [3] | pA2 [1]
CC(C)(Cc1ccc(F)cc1C#N)C1OCC(C/C=C\CCC(=O)O)C(c2cccnc2)O1 (stereo unspecified) | 2.19 nM | < 10 nM | 7000 nM | –
COc1ccc(OC(C)(C)C2OCC(C/C=C\CCC(=O)O)C(c3cccnc3)O2)c([N+](=O)[O-])c1 (stereo unspecified) | 6.17 nM | 37 nM | 23000 nM | –
O=C(O)CC/C=C\CC1COC(c2cccs2)OC1c1cccnc1 (stereo unspecified) | 1000 nM | 71 nM | – | –
COc1ccc(OC(C)(C)C2OCC(C/C=C\CCC(=O)O)C(c3cccnc3)O2)cc1 (stereo unspecified) | 302 nM | 41 nM | > 100000 nM | –
CC(C)(Oc1ccccc1S(C)(=O)=O)C1OCC(C/C=C\CCC(=O)O)C(c2cccnc2)O1 (stereo unspecified) | 589 nM | 45 nM | 2000 nM | –
CC(C)(Sc1ccccc1)C1OCC(C/C=C\CCC(=O)O)C(c2cccnc2)O1 (stereo unspecified) | 200 nM | 40 nM | – | –
O=C(O)CC/C=C\CC1COC(c2ccc3ccccc3c2)OC1c1cccnc1 (stereo unspecified) | 1780 nM | 50 nM | – | –
COC(=O)c1ccccc1OC(C)(C)C1OCC(C/C=C\CCC(=O)O)C(c2cccnc2)O1 (stereo unspecified) | 64.6 nM | 66 nM | 73000 nM | –
Cc1ccc(OC(C)(C)C2OCC(C/C=C\CCC(=O)O)C(c3cccnc3)O2)cc1 (stereo unspecified) | 631 nM | 360 nM | 25000 nM | –
O=C(O)CC/C=C\CC1COC(c2ccc(C(F)(F)F)cc2)OC1c1cccnc1 (stereo unspecified) | 1780 nM | 44 nM | – | –
COc1ccccc1OC(C)(C)C1OCC(C/C=C\CCC(=O)O)C(c2cccnc2)O1 (stereo unspecified) | 224 nM | 60 nM | 51000 nM | –
O=C(O)CC/C=C\CC1COC(c2ccco2)OC1c1cccnc1 (stereo unspecified) | 1260 nM | 164 nM | – | –
O=C(O)CC/C=C\CC1COC(c2ccc(Cl)cc2Cl)OC1c1cccnc1 (stereo unspecified) | 891 nM | 42 nM | 2500 nM | –
CC(C)(Oc1ccccc1)C1OCC(C/C=C\CCC(=O)O)C(c2cccnc2)O1 (stereo unspecified) | 75.9 nM | 52 nM | 75000 nM | –
CSc1ccc(OC(C)(C)C2OCC(C/C=C\CCC(=O)O)C(c3cccnc3)O2)cc1 (stereo unspecified) | 372 nM | 39 nM | 32000 nM | –
O=C(O)CC/C=C\CC1COC(c2ccsc2)OC1c1cccnc1 (stereo unspecified) | 1580 nM | 500 nM | – | –
CC(C)(C1OCC(C/C=C\CCC(=O)O)C(c2cccnc2)O1)S(=O)(=O)c1ccccc1 (stereo unspecified) | 3160 nM | 40 nM | – | –
CC(C)(Cc1ccc(F)cc1)C1OCC(C/C=C\CCC(=O)O)C(c2cccnc2)O1 (stereo unspecified) | 89.1 nM | 45 nM | 2000 nM | –
O=C(O)CC/C=C\CC1COC(c2ccccc2Cl)OC1c1cccnc1 (stereo unspecified) | 759 nM | 48 nM | – | –
CSc1ccccc1OC(C)(C)C1OCC(C/C=C\CCC(=O)O)C(c2cccnc2)O1 (stereo unspecified) | 89.1 nM | 36 nM | > 100000 nM | –
CC(C)(Oc1ccc(C#N)cc1)C1OCC(C/C=C\CCC(=O)O)C(c2cccnc2)O1 (stereo unspecified) | 129 nM | 46 nM | 4000 nM | –
CC(C)(Oc1ccccc1C#N)C1OCC(C/C=C\CCC(=O)O)C(c2cccnc2)O1 (stereo unspecified) | 13.2 nM | 45 nM | 3000 nM | –
CC(C)(Oc1cccc(F)c1)C1OCC(C/C=C\CCC(=O)O)C(c2cccnc2)O1 (stereo unspecified) | 126 nM | 26 nM | 40000 nM | –
Cc1ccc(SC(C)(C)C2OCC(C/C=C\CCC(=O)O)C(c3cccnc3)O2)c([N+](=O)[O-])c1 (stereo unspecified) | 158 nM | 30 nM | – | –
O=C(O)CC/C=C\CC1COC(c2cccnc2)OC1c1cccnc1 (stereo unspecified) | 759 nM | 220 nM | – | –
CC(C)(Oc1ccc(Br)cc1)C1OCC(C/C=C\CCC(=O)O)C(c2cccnc2)O1 (stereo in doubt; 7b) | – | 51 nM | 3400 nM | 6.42
Cc1ccc(C#N)c(OC(C)(C)C2OCC(C/C=C\CCC(=O)O)C(c3cccnc3)O2)c1 (stereo unspecified) | 15.8 nM | 50 nM | > 100000 nM | –
